Measurements taken from PMC9076119 (RSC Advances, 2019).
Read-outs that look alike come from different tables or passages of the source.

Assays:
P. falciparum strain 3D7 = experiment: P. falciparum growth inhibition assay; format: cell-based, Plasmodium falciparum
In short: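 3D7 parasites kept in human erythrocytes (4% hematocrit) in RPMI with 0.5% albumax and synchronized by repeated sorbitol treatment. Assay wells used complete medium, 2% hematocrit and parasitemia ≤1%. Test compound (0–100 μM final) was added to 8–10 h rings, with a DMSO solvent control. Growth ran 52 h, then SYBR green DNA fluorescence was read. Triplicate wells; experiment repeated twice.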

3D7 Plasmodium parasites = experiment: Effect on parasite morphology and development; format: cell-based, Plasmodium falciparum; details: at their IC50 value concentration, ring stage (8–10 h) 3D7 parasites treated
In short: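 Sorbitol-synchronised P. falciparum 3D7 cultured in human erythrocytes (4% hematocrit) in RPMI with 0.5% albumax. Ring-stage (8–10 h) parasites treated with test compound, E-64 or solvent alone as control. Light microscopy of parasitized RBCs at several time points after treatment, following progression from ring to trophozoite to schizont to merozoites and reinvasion of fresh RBCs as new rings.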

[1] = Plasmodium falciparum, 3D7, read-out: Inhibition of P. falciparum EC50, 3D7 culture, ring stage 8–10 h, 52 h growth, SYBR green

Compound | EC50 (P. falciparum strain 3D7; [1]) [µM] | New ring formation (3D7 Plasmodium parasites) | EC50 (P. falciparum strain 3D7; read-out: Inhibition of P. falciparum EC50, 3D7 culture, ring stage 8–10 h, 52 h growth, SYBR green) [µM]
FC(F)(F)c1cccc(-n2cc(COc3ccnc4cc(Cl)ccc34)nn2)c1 [Compound T1, 7-Chloro-4-({1-[3-(trifluoromethyl)phenyl]-1H-1,2,3-triazol-4yl}methoxy) quinoline] | 49.5 |  | 
Fc1ccc(-n2cc(COc3ccnc4cc(Cl)ccc34)nn2)cc1F [Compound T4, 7-Chloro-4-{[1-(3,4-difluorophenyl)-1H-1,2,3-triazol-4-yl]methoxy} quinoline] | 21.9 | few new rings | 
Fc1ccccc1-n1cc(COc2ccnc3cc(Cl)ccc23)nn1 [Compound T5, 7-Chloro-4-{[1-(2-fluorophenyl)-1H-1,2,3-triazol-4-yl]methoxy} quinoline] | 49.5 |  | 66.6
Fc1ccc(-n2cc(COc3ccnc4cc(Cl)ccc34)nn2)cc1 [Compound T6, 7-Chloro-4-{[1-(4-fluorophenyl)-1H-1,2,3-triazol-4-yl]methoxy} quinoline] | ~57.9 |  | 
O=[N+]([O-])c1ccc(-n2cc(COc3ccnc4cc(Cl)ccc34)nn2)cc1 [Compound T7, 7-Chloro-4-{[1-(4-nitrophenyl)-1H-1,2,3-triazol-4-yl]methoxy} quinoline] | 49.9 | few new rings | 
COc1ccc(-n2cc(COc3ccnc4cc(Cl)ccc34)nn2)cc1 [Compound T8, 7-Chloro-4-{[1-(4-methoxyphenyl)-1H-1,2,3-triazol-4-yl]methoxy} quinoline] | 51.7 |  | 
Cc1ccccc1-n1cc(COc2ccnc3cc(Cl)ccc23)nn1 [Compound T9, 7-Chloro-4-{[1-(2-methylphenyl)-1H-1,2,3-triazol-4-yl]methoxy} quinoline] | 147 |  | 
Clc1ccc2c(OCc3cn(-c4ccccc4)nn3)ccnc2c1 [Compound T10, 7-Chloro-4-[(1-phenyl-1H-1,2,3-triazol-4-yl)methoxy] quinoline] | ~57.6 |  | 
